# Measured values as given in article PMC8489793 (ACS chemical biology, 2019).
# Entries after “also recorded” stand apart in the source; their conditions may differ.
# Experiments:
# [1] = system: MCF-10A cells; test: total cellular Zn^2+ by ICP-AES; format: cell-based, human; details: cotreatment with Zn^2+
# Method in brief: (§1)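 Total cellular zinc determined by inductively coupled plasma atomic emission spectroscopy after 3 h treatment with test compound alone or together with ZnSO4.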
# [2] = system: MCF-10 and MCF-7 cell lines; test: cell viability; format: cell-based, human
# Method in brief: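 Test compound combined with exogenously added transition metal ions. Viability read as cellular ATP content after 24 h of treatment. Mean and SEM of three replicates, each normalized to its respective control.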
# [3] = system: metal trafficking genes in MCF-7 cells; test: RT-PCR of metal trafficking gene induction; format: cell-based, human; details: ZNA 30 μM, 3 or 24 h, normalized to GAPDH
# Method in brief: (§2)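 Real-time PCR of metal trafficking gene induction after 3 or 24 h exposure to test compound at 30 μM, run in quadruplicate.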
# [4] = system: caspase 3/7, 8, or 9 activity in T47D, MDA-MB-231, and MCF-10A; test: quantification of caspase activity; format: cell-based, human; details: 6 or 72 h
# Method in brief: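 Caspase activity quantified after 6 or 72 h exposure to test compound with ZnSO4; staurosporine used as positive control. Mean and SD of three replicates.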
# [5] = system: hTERT-HMEC; test: dose–response assay in immortalized mammary epithelial cells; format: cell-based, human; details: therapeutic window; hTERT-HMEC per Figure 2C; 4 days
# Method in brief: (§3)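 Dose–response after 4 days of treatment in immortalized primary human mammary epithelial cells (hTERT-HMEC) or in primary metastatic, chemoresistant breast cancer cells from a patient's malignant pleural effusion. A 12-point series is stated for the effusion cells. Mean and SD of three replicates.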
# [6] = system: metal trafficking genes in MCF-10A cells; test: RT-PCR of metal trafficking gene induction; format: cell-based, human; details: ZNA 30 μM, 3 or 24 h, normalized to GAPDH
# Method in brief: as §2
# [7] = system: cancer cells; test: long-term colony formation after 24 h treatment; format: cell-based, human; details: 24 h treatment then 3 weeks without compound
# Method in brief: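 Cells were exposed to test compound for 24 h, then grown in compound-free medium for 21 days. Colonies were stained with crystal violet and quantified, and the mean and standard deviation of four replicates were reported.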
# [8] = system: MCF-10A cells; test: cellular proliferation by EdU incorporation; format: cell-based, human; details: 6 h
# Method in brief: (§4)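 Proliferation measured as percent EdU incorporation after 6 h with test compound (30 μM) and/or ZnSO4 (30 μM). Mean and SEM of three experimental replicates; compared against control.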
# [9] = system: MCF-10A; test: dose–response assay in untransformed mammary epithelial cell line; format: cell-based, human; details: 5 days
# Method in brief: (§5)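 Viability dose–response after 5 days of treatment in untransformed MCF-10A cells and in MCF-7, T47D and MDA-MB-231 breast cancer lines. Mean and SD of three replicates.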
# [10] = system: primary mouse mammary epithelial cells (MECs) organoids; test: 3D organoid model of normal mammary growth and branching morphogenesis; format: cell-based; details: for delay in branching morphogenesis: single agent; for organoids killed: 3D branching assay
# Method in brief: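 Primary mouse mammary epithelial cells embedded in Matrigel and stimulated to branch with FGF2. Test compound and/or ZnSO4, or vehicle, added from 48 h. At 144 h, organoids stained with Hoechst (nuclei), calcein AM (live) and SYTOX Orange (dead), then imaged.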
# [11] = system: MT1 and MT2 in renal and hepatic tissue; test: RT-PCR of metallothionein expression in tissue of treated mice; format: in vivo; details: 100 mg/kg intraperitoneal, nontumor bearing FVB/NJ mice
# Method in brief: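 Nontumor-bearing FVB/NJ mice received 100 mg/kg test compound intraperitoneally or vehicle, and were sampled 3 or 24 h later. MT1 and MT2 expression in kidney and liver was measured by real-time PCR, normalised to β-actin and expressed relative to controls.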
# [12] = system: MCF-7 cells; test: total cellular Zn^2+ by ICP-AES; format: cell-based, human; details: 3 h, ZNA or ZNA/ZnSO4
# Method in brief: as §1
# [13] = system: cytosolic cathepsin in MCF-7 cells; test: cytosolic cathepsin activity / cytoplasmic fractionation; format: cell-based, human
# Method in brief: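 Cells given test compound plus ZnSO4 for 6 h. Cytoplasmic cathepsin activity then measured with an enzymatic assay and expressed as mean activity relative to control. SEM of three experimental replicates.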
# [14] = system: MCF-10A cells; test: long-term colony formation after 24 h treatment; format: cell-based, human; details: 24 h treatment then 3 weeks without compound
# Method in brief: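 Cells treated 24 h, then cultured 21 days in compound-free medium. Surviving colonies stained with crystal violet and quantified. Mean and SD of four replicates.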
# [15] = system: MCF-7 cells; test: cell death by propidium iodide staining and flow cytometry; format: cell-based, human; details: cotreatment with ZnSO4, within 24 h
# Method in brief: (§6)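 Cells treated 24 h with test compound combined with ZnSO4, then stained with propidium iodide and analysed by flow cytometry. Mean and SEM of three replicates, normalized to the control sample.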
# [16] = system: MCF-10A; test: as above; format: cell-based, human
# Method in brief: as §6
# [17] = system: MCF-10A cells; test: intracellular Zn^2+ by FluoZin-3 and flow cytometry; format: cell-based, human
# Method in brief: (§7)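 Intracellular free Zn2+ measured by FluoZin-3 staining and flow cytometry after 1, 3, 24 or 48 h of treatment with test compound, with or without ZnSO4. For MCF-7, an extra 24 h arm included actinomycin D to block transcription. Mean and SEM of three replicates, compared with control.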
# [18] = system: MCF-7 cells; test: FluoZin-3 and LysoTracker colocalization; format: cell-based, human; details: ZNA (30 μM) and ZnSO4 (30 μM), 2 h
# Method in brief: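 Cells exposed 2 h to test compound (30 μM) and/or ZnSO4 (30 μM). Costained with FluoZin-3 (zinc), LysoTracker (lysosomes) and Hoechst, then imaged by fluorescence microscopy. Overlap of FluoZin-3 and LysoTracker signals quantified.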
# [19] = system: transformed and untransformed cell types; format: cell-based; details: ZNA (30 μM) or clioquinol (30 μM) with ZnSO4; propidium iodide
# [20] = system: malignant pleural effusion cells (PE1005339); test: 12-point dose–response assay in malignant pleural effusion cells; format: cell-based, human; details: PE1005339 tumor cells; 12-point dose–response; 4 days
# Method in brief: as §3
# [21] = system: PyMT mammary tumors; test: transplanted PyMT mouse mammary tumor model; format: in vivo
# Method in brief: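 PyMT-expressing mouse mammary cells were transplanted into the fat pads of 3-week-old female FVB mice. Tumour-bearing mice were assigned to four groups for 21 days: test compound 100 mg/kg i.p. once daily, 25 mM ZnSO4 continuously in drinking water, both, or PBS i.p. once daily. Mice were euthanised at 2 cm tumour diameter, and Kaplan–Meier survival analysis was used.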
# [22] = system: PyMT primary tumor organoids; test: 3D primary tumor organoid culture; format: cell-based; details: 144 h
# Method in brief: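 PyMT mouse tumor cells embedded as organoids in Matrigel and cultured 144 h. Test compound and/or ZnSO4, or vehicle, present from 48 h to the end. Final staining with Hoechst, calcein AM (live) and SYTOX Orange (dead), then imaged.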
# [23] = system: MCF-7 cells; test: cellular proliferation by EdU incorporation; format: cell-based, human; details: 6 h
# Method in brief: as §4
# [24] = system: MCF-7, T47D, and MDA-MB231 breast cancer cell lines; test: dose–response assays in breast cancer cell lines; format: cell-based, human; details: malignant cell lines; 5 days
# Method in brief: as §5
# [25] = system: MCF-7 cells; test: intracellular Zn^2+ by FluoZin-3 and flow cytometry; format: cell-based, human
# Method in brief: as §7
# [26] = system: MCF-10A and MCF-7 cells; test: evaluation of focused library; format: cell-based, human; details: MCF-7 versus MCF-10A; listed as compound 4
# Method in brief: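 MCF-7 breast cancer and untransformed MCF-10A mammary epithelial cells were given a range of test compound concentrations to generate dose–response curves. MCF-7 EC50 was the mean of three replicates. ΔAUC was the difference in area under the curve between MCF-7 and MCF-10A.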
# [27] = system: a variety of cancer cell lines; details: read-out: IC50s; cited from earlier work
# [28] = system: transformed and untransformed cells; test: cell viability; format: cell-based; details: 48 h; ATP quantification
# [29] = system: untransformed mouse MECs and MCF-10A cells, in comparison to MCF-7 cells; test: intracellular Zn^2+ by FluoZin-3, comparison of zinc interactors; format: cell-based; details: 3 h, absence of exogenous Zn^2+
# [30] = system: primary metastatic tumor cells derived from malignant pleural effusions (PEs) of breast cancer patients; details: 10 μM; PE cells; cited from earlier work
# [31] = system: immortalized human mammary epithelial cells (hTERT-HMEC); details: 10 μM; cited from earlier work
# [32] = system: epidermal growth factor (EGF)-stimulated DNA synthesis; details: cited from earlier work
compound,measurement,setting,value
"COc1ccc(-c2c(Cc3ccccc3)[nH]/c(=N\C(=O)c3ccccc3F)n2C)cc1 [ZNA, zinaamidole A]",total cellular Zn^2+ (ICP-AES),[1],below detectable levels
same,effect on cell viability in combination with Zn^2+,"[2]; MCF-10A and MCF-7, 24 h, ATP",highly synergistic and cancer selective
same,effect on cell viability in cotreatment with Cu^2+,"[2]; MCF-10 and MCF-7, 24 h, ATP",nonselective cell death
same,"effect on cell viability with Ni, Co, and Mn compared to ZNA alone",[2]; broader series of metals,minimal changes in cell viability
same,effect on cell viability in combination with Fe^2+,"[2]; untransformed and transformed cell lines, 24 h, ATP",relatively little effect
same,metal trafficking gene expression,[3],75 fold
same,"caspase 3/7, 8, or 9 activity","[4]; ZNA alone, MDA-MB-231, MCF-10A",either minimal or not observed
same,"caspase 3/7, 8, or 9 activity","[4]; ZNA/ZnSO4, MDA-MB-231, MCF-10A",either minimal or not observed
same,IC50,[5],> 100 µM
same,metal trafficking gene expression,[6],5 fold
same,long-term proliferative potential (colonies),[7],significantly affected long-term proliferative potential
same,EdU incorporation,[8]; ZNA (30 μM)/ZnSO4 (30 μM),only partially inhibiting
same,EdU incorporation,[8]; ZNA alone 30 μM,only a partial reduction
same,sensitivity (cell viability),[9],reduced sensitivity
same,organoids healthy with no visible extruding cells,"[10]; combination ZNA/ZnSO4, 144 h",Greater than 60%
same,organoids with either full or partial branching,"[10]; combination ZNA/ZnSO4, 144 h",approximately 90%
same,delay in branching morphogenesis,[10],24 h
same,MT1 and MT2 expression versus control treated mice,[11]; 3 h,increased
same,MT1 and MT2 expression,[11]; 24 h,decreased
same,total cellular Zn^2+ (ICP-AES),[12],increase in total cellular Zn^2+
same,cytosolic cathepsin activity,"[13]; MCF-7, combination of ZNA and ZnSO4, 6 h",significant increase
same,"cytosolic cathepsins B, D, and L relative to untreated cells","[13]; MCF-7s, ZNA/ZnSO4, cytoplasmic fractionation",increase
same,effect on long-term proliferative potential (colonies),[14],greatly attenuated
same,cell death,[15],> 80%
same,cell death,"[16]; ZNA alone, 24 h",unaffected
same,cell death,"[16]; combination with ZnSO4, 24 h",unaffected
same,increase in intracellular Zn^2+ (FluoZin-3),"[17]; 48 h, no exogenous Zn^2+",2 fold
same,intracellular Zn^2+ level versus vehicle control (FluoZin-3),[17]; cotreatment with Zn^2+,less than 10 fold
same,FluoZin-3 and LysoTracker overlap,[18],significant increase
same,"cytotoxic effect of combination with ZnSO4, time-course",[19],only observed in the transformed cell line
same,EC50,[20],4.12 µM
same,survival versus control-treated or ZnSO4-only groups,"[21]; ZNA 100 mg/kg i.p. once a day plus 25 mM ZnSO4 in drinking water, 21 days",significant survival advantage
same,"general toxicity, adverse reactions, body weight","[21]; ZNA 100 mg/kg i.p. once a day, 21 days","no general toxicity, adverse reactions, or decreases in body weight"
same,survival versus control-treated or ZnSO4-only groups,[21]; ZNA alone 100 mg/kg i.p. once a day for 21 days,significant survival advantage
same,"general toxicity, adverse reactions, body weight","[21]; combination of ZNA and ZnSO4, 21 days","no general toxicity, adverse reactions, or decreases in body weight"
same,organoids with strong cell extrusion phenotype,[22]; ZNA-alone,about 70%
same,organoids to which treatment was cytotoxic,[22]; ZNA/ZnSO4 cotreatment,over 80%
same,EdU incorporation,[23]; ZNA (30 μM)/ZnSO4 (30 μM),complete block
same,EdU incorporation,[23]; ZNA alone 30 μM,only a partial reduction
same,cell viability,[24],decreased cell viability
same,intracellular Zn^2+ on cotreatment with Actinomycin D versus ZNA-alone,"[25]; 24 h, with ACTD",statistically significant increase
same,increase in FluoZin-3 fluorescence (intracellular Zn^2+),"[25]; 48 h, no exogenous Zn^2+",13 fold
same,intracellular Zn^2+ concentration (FluoZin-3),"[25]; in the presence of 30 μM Zn^2+, 3 h",170 times
same,"potency and selectivity (EC50 in MCF-7, ΔAUC between MCF-7 and MCF-10A)",[26],significant increase in potency and selectivity; also recorded: greatest balance of potency and selectivity
O=S(=O)([O-])[O-].[Zn+2] [ZnSO4],delay in branching morphogenesis,[10],24 h
Oc1c(I)cc(Cl)c2cccnc12 [clioquinol],IC50,[27],5 to 50 µM
same,organoids killed,[10]; compound alone,100%
same,organoids killed,[10]; with ZnSO4,100%
same,toxicity of combination with ZnSO4,[28],toxic to both transformed and untransformed cells
same,intracellular Zn^2+ levels (FluoZin-3),[29],increase in intracellular Zn^2+
same,"cytotoxic effect of combination with ZnSO4, time-course",[19],cytotoxic toward all cell types tested
naamidine A,decrease in cell viability,[30],100%
same,decrease in cell viability,[31],100%
same,organoids killed,[10]; compound alone,100%
same,effect of exogenous ZnSO4 on cytotoxic effects in organoids,[10]; with exogenous ZnSO4,rescued the cytotoxic effects
same,intracellular Zn^2+ levels (FluoZin-3),[29],decreased or unchanged
same,inhibition of EGF-stimulated DNA synthesis,[32],submicromolar
